# RGS4 pot: potentiators or activators of RGS4; HEK293 M3R/inducible RGS4, carbachol calcium flux Fluo4; active compounds read low; B-score at 10 µM; actives 0.92% (n = 310,000); AID 463111;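 active = B-score of the integrated calcium signal more than 4 SD below the library mean, with starting fluorescence not abnormally high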;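 also: negative B-score means reduced calcium response which marks RGS4 activation or potentiation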
#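 System – HEK293 FlpIn-TREx cells, stable M3R, doxycycline-inducible RGS4 · Reagent – ECmax carbachol challenge · Times – compound preincubation 20 min at room temperature before agonist · Technique – Fluo4 fluorescence kinetic imaging of calcium · Measure – B score of integrated Fluo4 ratio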
# MrgX1 antagonist: human MrgX1 receptor antagonism, primary screen | Q96LB2 | MRGX1-HEK293 calcium flux, Fluo-4, BAM8-22 antagonism; active compounds read low | B-score at 10 µM | actives 1.3% (n = 310,000);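 active = calcium-response B-score plate-corrected more than 3 library SD below zero, starting fluorescence within 5 deviations, no agonist response on first addition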;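 also: peak minus trough fluorescence over baseline after final BAM8-22 challenge near maximal dose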
# Target sequence (Q96LB2 whole entry, looked up): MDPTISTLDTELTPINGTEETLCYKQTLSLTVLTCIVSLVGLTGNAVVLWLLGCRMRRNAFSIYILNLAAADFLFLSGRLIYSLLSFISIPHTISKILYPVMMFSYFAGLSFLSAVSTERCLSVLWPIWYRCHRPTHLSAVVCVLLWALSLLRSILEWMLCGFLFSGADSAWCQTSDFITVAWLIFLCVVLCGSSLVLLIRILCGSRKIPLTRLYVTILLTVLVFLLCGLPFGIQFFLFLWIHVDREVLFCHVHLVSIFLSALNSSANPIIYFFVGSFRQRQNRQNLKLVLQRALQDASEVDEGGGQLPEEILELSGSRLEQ
# RGS4 block: inhibitors of human RGS4 | actives 0.45% (n = 310,000) | B-score at 10 µM | HEK293 M3R/RGS4 inducible, Fluo-4 calcium flux; active compounds read high; triggered by carbachol at its EC20;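 active = B-score, a plate-corrected calcium signal, over three deviations above library mean, with baseline fluorescence within five deviations of library mean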;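 also: RGS4 expression induced by doxycycline in cells with stable M3 receptor; B-score is computed from the integrated fluorescence ratio over baseline after carbachol; higher B-score means a larger calcium signal and so more RGS4 inhibition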
# Target sequence (P49798 whole entry, looked up): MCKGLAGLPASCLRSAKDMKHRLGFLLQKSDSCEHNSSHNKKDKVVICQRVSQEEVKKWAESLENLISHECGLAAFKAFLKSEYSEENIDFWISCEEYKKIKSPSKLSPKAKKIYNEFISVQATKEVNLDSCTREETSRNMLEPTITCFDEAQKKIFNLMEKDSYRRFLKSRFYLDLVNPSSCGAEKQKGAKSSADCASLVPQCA
# MrgX1 PAM: allosterically activates human MrgX1 receptor signaling | Q96LB2 | MrgX1-HEK293, Fluo-4 calcium flux, FDSS; active compounds read high | B-score at 10 µM | actives 0.63% (n = 310,000);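 active = plate-corrected calcium response at least 3 library SD above typical, normal starting fluorescence, not activating the receptor alone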;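 also: compound read alongside a low EC10 to EC30 dose of BAM8-22 agonist; peak minus trough fluorescence over baseline measured at the second addition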
# MrgX1 agonist: human MrgX1 receptor agonism, primary screen; B-score at 10 µM; AID 588627; MrgX1-HEK293 cells, Fluo-4 calcium fluorescence, agonist mode; active compounds read high; actives 0.44% (n = 310,000);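 active = calcium response B-score plate-corrected fluorescence ratio at least 3 library SD, with starting fluorescence B-score inside 5 SD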
#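 Material: MrgX1-expressing HEK293 cells / Dosing: compound as first of three additions / Incubation: overnight seeding, then 1 h dark dye loading / Signal: Fluo-4 NW calcium fluorescence / Evaluation: B-scored fluorescence response ratio / Benchmarks: positive and negative control wells on each plate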
# A number is an active result; n = inactive; x = no result shown. In the library only some 3.5% were active in any assay of this set; here they are far more common.
SMILES,RGS4 pot,MrgX1 antagonist,RGS4 block,MrgX1 PAM,MrgX1 agonist
COc1ccc(/C=C/C(=O)Nc2sc3c(c2C(=O)NCc2cccnc2)CCCC3)cc1,-8.7,n,n,n,n
Cc1sc2ncnc(NCC3(N4CCOCC4)CCCCC3)c2c1C,n,n,n,n,n
CCOc1ccc(NS(=O)(=O)c2ccc(C(=O)NCC(c3cccs3)N3CCOCC3)cc2)cc1 (stereo not drawn),n,-6.54,n,n,n
CCOc1ccc(NC(=O)COC(=O)Cc2ccc(S(=O)(=O)N3CCOCC3)s2)cc1,n,n,n,n,n
COc1ccc(CN(C(=O)CSc2nnc(-c3c[nH]c4ccccc34)o2)c2ccc(F)cc2)cc1OC,-8.4,n,n,n,n
O=C(O)c1ccc(NC(=O)C2(c3ccccc3)CCCC2)cc1,n,n,n,n,n
Cc1c(CN2CCC(n3nccc3NC(=O)C3CCOC3)CC2)[nH]c2ccccc12 (stereo not drawn),n,n,n,n,n
C=C(C)CSc1nc2sc3c(c2c(=O)n1-c1ccccc1)CCN(C)C3,-7.5,n,n,n,n
Nc1nc(Cl)cc(NCCc2ccccc2)n1,n,n,n,n,n
CCN1CCN(Cc2c(O)ccc3c2O/C(=C\c2ccccc2)C3=O)CC1,-8.3,n,n,n,n
CCN(CC)CCNC(=O)c1ccc(NC(C)=O)cc1,n,n,n,n,n
COc1ccc(Cl)cc1NC(=O)CN(C)C(=O)c1ccc(N2CCCCCC2)c([N+](=O)[O-])c1,n,-6.6,n,n,n
CC(=O)Oc1ccc2c(=O)c(/C=N/c3cc(=O)[nH]c(=S)[nH]3)coc2c1,n,n,n,14,n
O=C(NC(=S)Nc1ccccc1N1CCCCC1)c1ccc(F)cc1Cl,-7,n,n,n,n
O=C(Nc1ccc2nc3ccccc3nc2c1)c1ccccc1,n,n,n,n,n
O=C1/C(=C/c2ccc(Br)cc2)Oc2cc(O)ccc21,n,-9.7,n,n,n
Fc1ccccc1CNc1nc(-c2cccnc2)nc2ccccc12,-9.1,n,n,n,38
Cc1sc2nc(CSC(C)C(=O)N(C)CC(=O)Nc3ccccc3C(F)(F)F)[nH]c(=O)c2c1C (stereo not drawn),-7.1,n,n,n,n
Cc1c(C(=O)Nc2ccc(Cl)cc2)c2ccccn2c1C(=O)c1ccc([N+](=O)[O-])cc1,-8.2,n,n,n,n
Fc1ccc(NC(=S)NCCN2CCOCC2)c(F)c1F,n,n,n,n,n
O=C(c1ccc(S(=O)(=O)Cc2cc(F)ccc2F)c([N+](=O)[O-])c1)N1CCCC1,n,n,n,7.2,n
CC(=O)Nc1ccc(S(=O)(=O)NC2CC3CCC2C3)cc1 (stereo not drawn),n,n,n,n,n
CC(C)(C)S(=O)(=O)c1cnc(N2CCOCC2)nc1N,n,n,n,n,n
O=C1C(Cl)=C(NC(=O)c2ccccc2)C(=O)C(Cl)=C1NC(=O)c1ccccc1,n,n,7.3,n,n
Cc1nn2c(N3CCOCC3)cc(C(C)(C)C)nc2c1-c1ccc(Cl)cc1,n,x,n,x,x
SMILES,RGS4 pot,MrgX1 antagonist,RGS4 block,MrgX1 PAM,MrgX1 agonist
COc1cccc(CNC(=O)C(NS(=O)(=O)c2ccc3c(c2)CCN3C(C)=O)C(C)C)c1 (stereo not drawn),n,n,n,n,n
CCNC(=S)Nc1ccc(Cl)c([N+](=O)[O-])c1,n,-5.8,n,n,n
O=S(=O)(c1ccccc1)N1CCN(c2ncnc3scc(-c4ccccc4)c23)CC1,n,n,n,n,n
COCc1cc(Sc2c(Cl)cccc2Cl)nc(-c2ccccc2)n1,n,n,n,9.3,n
NS(=O)(=O)c1ccc(N/N=C/c2ccccc2Br)cc1,n,n,n,6.8,n
COc1ccc(C2CC(=O)c3sc(NC(C)=O)nc3C2)cc1 (stereo not drawn),n,n,n,n,n
CN1CCN(/N=C/c2ccc(N(c3ccccc3)c3ccccc3)cc2)CC1,-7.8,n,n,n,n
CCOc1ccc(NC(=O)CN(c2ccc([N+](=O)[O-])cc2)S(=O)(=O)c2ccccc2)cc1,n,-5.4,n,n,n
CC1CN(c2nc3ccccc3nc2SCC(=O)Nc2cccc(C(F)(F)F)c2)CC(C)O1 (stereo not drawn),-7.61,n,n,n,n
CS(=O)(=O)N1CC2CCCN2c2ccc(C(F)(F)F)cc21 (stereo not drawn),n,n,n,n,n
COc1ccc(Nc2nc(N3CCCC3)nc(N3CCOCC3)n2)cc1,n,n,n,n,n
CC(C)(C)C(=O)NC(=S)NNC(=O)C(c1ccccc1)c1ccccc1,-7.4,n,n,n,156
CCOC(=O)/C(C#N)=C(C)/C=C1\Sc2ccccc2N1CC,n,-5.4,n,n,n
O=C(Nc1cccc(C(F)(F)F)c1)c1ccc2nc(-c3ccco3)c(-c3ccco3)nc2c1,n,-5.6,n,n,n
O=C(c1ccc([N+](=O)[O-])s1)N1CCCc2ccccc21,-7.73,n,n,n,n
CCOc1ccccc1N(CC(=O)NCCc1ccccc1)C(=O)CCC(=O)Nc1ccccn1,n,n,n,n,n
O=C(O)c1ccccc1/C=N/Nc1nc(N2CCCCC2)nc(N2CCCCC2)n1,n,-6.6,n,n,n
CCOC(=O)c1sc(N/N=C/c2ccccc2)nc1C,n,n,n,n,n
CCOc1ccccc1NC(=O)CSc1ccc(-c2ccco2)nn1,n,n,n,n,n
CCC1CCCCN1C(=O)c1ccc([N+](=O)[O-])o1 (stereo not drawn),n,n,n,n,n
CCN1CCCC1CNC(=O)c1ccc(Sc2ccccc2Cl)c([N+](=O)[O-])c1 (stereo not drawn),-7.1,n,n,n,n
Cc1ccnc(N2C(=O)c3cccc4c([N+](=O)[O-])ccc(c34)C2=O)c1,n,-5.2,n,n,n
COc1ccc(OC)c(N(CC(=O)N2CCCCC2)S(=O)(=O)c2ccc(OC)c(OC)c2)c1,n,n,n,n,n
C(=N\c1nc2ccccc2[nH]1)/c1cccs1,n,n,n,n,30

# Source: PubChem BioAssay (Johns Hopkins Ion Channel Center)
